ChEMBL document CHEMBL1134367, “Solid-phase synthesis and inhibitory effects of some pyrido[1,2-c]pyrimidine derivatives on leukocyte formations and experimental inflammation” (J Med Chem, 2001)

Legend:
Homo sapiens [1] = species: Homo sapiens; assay: Percent inhibition of neutrophils (chemiluminescence) was determined at 10 uM concentration in TPA-induced luminol chemiluminescence assay
Mus musculus [2] = assay: PGE-2 levels were assayed in inflamed paw after 5 hr carrageenan paw edema test in mice; format: functional
In short: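 Carrageenan-injected mice (oral compound 1 h prior, Tween 80/saline vehicle) killed by cervical dislocation 5 h after carrageenan. Right hind paws homogenized and PGE₂ measured in homogenates; stomachs handled the same way. Mean ± SEM, n 6-12; ANOVA with Dunnett's t-test.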

Mus musculus [3] = species: Mus musculus; assay: PGE-2 levels were assayed in LPS stimulated RAW 264.7 macrophages for 20h in either presence or absence of compound; format: functional
In short: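 Murine RAW 264.7 cells grown in DMEM with 2 mM glutamine, antibiotics and 10% FBS. Cells at 2 × 10⁶/mL exposed to E. coli LPS 1 µg/mL, 37 °C, 20 h, with compound or vehicle. PGE₂ in supernatants by radioimmunoassay. […] Cytotoxicity checked by MTT reduction.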

Mus musculus [4] = species: Mus musculus; assay: Inhibitory activity against LPS stimulated RAW 264.7 macrophages; format: functional; conditions: RAW264.7
In short: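 Murine RAW 264.7 cells grown in DMEM with 2 mM glutamine, antibiotics and 10% FBS. Cells at 2 × 10⁶/mL exposed to E. coli LPS 1 µg/mL, 37 °C, 20 h, with compound or vehicle. PGE₂ in supernatants by radioimmunoassay. Cytotoxicity checked by MTT reduction.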

[5] = Percentage inhibition of H/XO (chemiluminescence) was determined at 10 uM concentration
In short: (§1)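 Cell-free superoxide made by the hypoxanthine/xanthine oxidase system, with chemiluminescence recorded.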

Mus musculus [6] = assay: Antiinflammatory activity, assessed by the carrageenan paw edema test in mice; format: functional
In short: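 Mice dosed orally with compound at 20 mg/kg (reference at 10 mg/kg) in Tween 80/saline 1/99 v/v, 1 h before subplantar 3% w/v carrageenan (0.05 mL) in right hind paw. Paw volumes by plethysmometer at 1, 3 and 5 h; edema values at 3 h. Mean ± SEM, n 6-12; ANOVA with Dunnett's t-test.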

Mus musculus [7] = species: Mus musculus; assay: PGE-2 level was assayed in RAW 264.7 macrophages after a 20h stimulation with LPS followed by incubation with compound and arachidonic acid for 2 hr; format: functional
In short: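 RAW 264.7 cells first stimulated with LPS for 20 h, then washed and incubated 2 h with compound plus arachidonic acid. PGE₂ measured to assess COX-2 activity in intact cells.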

[8] = (§2) Inhibition of chemiluminescence generated by hypoxanthine/ xanthine oxidase was determined; design: concentration or dose not given beside the values; conditions: concentration not given here
In short: as §1

[9] = as §2; conditions: concentration not given here
In short: as §1

Homo sapiens [10] = species: Homo sapiens; assay: Percent inhibition of neutrophils (chemiluminescence) was determined at 10 uM concentration; format: functional
In short: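 Purified human neutrophils at 2.5 × 10⁶ cells/mL with luminol 40 µM and TPA 1 µM; chemiluminescence recorded. Compounds tested at 10 µM; mean ± SEM.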

Row | IC50 (Mus musculus [4]) | inhibition [5] | inhibition [8] | inhibition [9] | SMILES | inhibition at 10 µM (Homo sapiens [1]) | PGE2 Level (Mus musculus [2]) | PGE2 Level (Mus musculus [3]) | Edema (Mus musculus [6]) | PGE2 Level (Mus musculus [7]) | inhibition at 10 µM (Homo sapiens [10])
1 | 3500 nM | 93.3% | – | – | CCOC(=O)c1cc2ccccn2/c(=N/c2ccc(OC)cc2)n1 | 75.9% | 78.7 ng/mL | 12 ng/mL | 91.6 µL | 9.6 ng/mL | –
2 | – | – | 26.6% | – | CCOC(=O)c1cc2ccccn2c(=O)n1 | 29.9% | 85.4 ng/mL | 16.9 ng/mL | 121.9 µL | 10.6 ng/mL | –
3 | 400 nM | – | 31.3% | – | CCOC(=O)c1cc2ccccn2/c(=N/c2ccc(Cl)cc2)n1 | 38.8% | 83.3 ng/mL | 8.2 ng/mL | 102 µL | 10.6 ng/mL | –
4 | 1500 nM | – | 49.6% | – | CCOC(=O)c1cc2ccccn2/c(=N/c2ccc(F)cc2)n1 | 44.4% | 82.5 ng/mL | 11.8 ng/mL | 103.9 µL | 8.9 ng/mL | –
5 | – | – | – | 51.6% | [S-]c1nc2ccccc2c2cccc[n+]12 | 53.7% | – | 16.9 ng/mL | – | 10.3 ng/mL | –
6 | 1700 nM | 49.1% | – | – | CCOC(=O)c1cc2ccccn2/c(=N/c2ccc(C)cc2)n1 | – | 71 ng/mL | 13.3 ng/mL | 92.4 µL | 13.5 ng/mL | 31.1%
7 | – | – | 32.2% | – | CCOC(=O)c1cc2ccccn2/c(=N/c2ccc(Br)cc2)n1 | 24.8% | 76.9 ng/mL | 14.8 ng/mL | 80.8 µL | 9.5 ng/mL | –
8 | 1700 nM | – | 43.3% | – | CCOC(=O)c1cc2ccccn2c(=S)n1 | 51.8% | 89.7 ng/mL | 12.8 ng/mL | 105.2 µL | 8.2 ng/mL | –
9 | – | 57.1% | – | – | CCOC(=O)c1cc2ccccn2/c(=N/c2ccccc2)n1 | – | 70.6 ng/mL | 10.9 ng/mL | 82.2 µL | 11 ng/mL | 52.3%
10 | 2.1 nM | – | – | – | CS(=O)(=O)Nc1ccc([N+](=O)[O-])cc1OC1CCCCC1 [NS-398] | – | 53 ng/mL | 3.7 ng/mL | 97.2 µL | 2.1 ng/mL | –
